From ChEMBL document CHEMBL4017546, “Small-Molecule Inhibitors of the CD40-CD40L Costimulatory Protein-Protein Interaction” (J Med Chem, 2017)
≈ marks a conversion by molar mass, not a printed value. Calls of active or inactive are those of the source. No cut-off for these calls is given here.

Tests used:
[1] = tested on: THP-1; assay: Cytotoxicity against human THP1 cells assessed as reduction in cell viability at 100 uM after 48 hrs by MTT assay; type: cell-based; conditions: thp-1, 48 h
In short: (§1)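 THP-1 cells grown in RPMI-1640 with 10% FBS, starved 24 h in FBS-free medium, then seeded at 50,000 cells/well with compounds diluted in the same medium. Incubated 48 h at 37°C, MTT added for a further half hour, formazan read at 490 nm. Data converted to percent inhibition; duplicate or triplicate wells, at least three independent experiments.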

[2] = tested on: Salmonella typhimurium; assay: Mutagenicity in Salmonella typhimurium TA100 up to 500 uM measured daily up to day 6 by Ames test; type: toxicity; conditions: salmonella enterica subsp. enterica serovar typhimurium
In short: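 Muta-Chromplate Ames format with S. typhimurium TA-100, reconstituted and grown overnight (16–18 h) at 37°C, then added to reaction mixture with compound at 0.1 to 500 μM (DMSO ≤2.5% final). Plated one plate per condition, incubated at 37°C, positive wells counted daily. Controls were background, NaN3 positive and sterility plates; significance from the manufacturer's tables.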

[3] = Inhibition of human Fc-conjugated TNF-R/FLAG-tagged biotinylated TNFalpha protein-protein interaction incubated for 1 hr by ELISA-type assay
[4] = biological target: T1, CD40-CD40L (Homo sapiens, UniProt P25942+P29965); assay: Inhibition of interaction of CD40 (unknown origin) transfected in HEK Blue cells with recombinant human CD40L assessed as reduction in CD40L-induced NF-kappaB activation after 18 hrs by spectrophotometry based SEAP reporter gene assay; type: cell-based
[5] = Solubility of the compound in water; type: physicochemical; conditions: buffer
In short: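 Saturated solution in distilled water, concentration measured by C18 HPLC (60:40 water:acetonitrile, 2.0 mM ammonium acetate, UV 254 nm). Calibration standards were made from known amounts dissolved in 20% w/v aqueous HPβCD. Compounds were tested as triethylamine salts unless stated otherwise.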

[6] = biological target: T1, CD40-CD40L; assay: Inhibition of interaction of CD40 in human THP-1 cells with recombinant human CD40L assessed as reduction in CD40L-induced […] upregulation after 48 hrs by DAPI-staining based flow cytometric analysis; type: cell-based
In short: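 THP-1 cells serum-starved 24 h, then stimulated with rhCD154 (MegaCD40L) at 0.5 µg/mL plus graded compound in FBS-free RPMI for 48 h at 37°C, 5% CO2. Stained for HLA-DR, then DAPI just before flow cytometry. Marker quantified in live (DAPI-negative) cells.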
Target sequence in this assay (P25942 21-277 limits assumed): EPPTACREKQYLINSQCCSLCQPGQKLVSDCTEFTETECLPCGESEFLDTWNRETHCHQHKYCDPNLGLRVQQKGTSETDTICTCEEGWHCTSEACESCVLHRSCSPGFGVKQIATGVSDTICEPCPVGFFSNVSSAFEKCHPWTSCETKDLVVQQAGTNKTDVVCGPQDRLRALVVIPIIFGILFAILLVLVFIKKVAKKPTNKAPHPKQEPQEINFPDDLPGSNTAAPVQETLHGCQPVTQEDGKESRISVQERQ
Target sequence in this assay (P29965 113-261 partner limits assumed): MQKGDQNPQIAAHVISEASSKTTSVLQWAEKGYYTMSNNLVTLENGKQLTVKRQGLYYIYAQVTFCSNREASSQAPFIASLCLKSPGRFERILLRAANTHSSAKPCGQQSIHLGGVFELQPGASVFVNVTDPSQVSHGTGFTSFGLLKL

[7] = biological target: T1, CD40-CD40L; assay: Inhibition of human Fc-conjugated CD40/FLAG-tagged biotinylated CD40L costimulatory protein-protein interaction incubated for 1 hr by ELISA-type assay
[8] = biological target: T1, CD40-CD40L; assay: Inhibition of interaction of CD40 in human B cells with recombinant human CD40L assessed as reduction in CD40L-induced cell proliferation after 48 hrs by BrdU incorporation-based ELISA
In short: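 CD19+ B cells from healthy-donor PBMC (magnetic bead selection, >90% CD19+) at 2 × 10^5 cells/mL in IMDM with 10% FBS, ITS and rhIL-4 at 0.2 µg/mL. Activated with rhCD154 (MegaCD40L) at 0.1 µg/mL plus graded compound for 48 h. BrdU then added for another 48 h; incorporation read by colorimetric ELISA.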
Target sequence in this assay (P25942 21-277 limits assumed): as the sequence (P25942 21-277 limits assumed) above
Target sequence in this assay (P29965 113-261 partner limits assumed): as the sequence (P29965 113-261 partner limits assumed) above

[9] = biological target: MAC1-CD40L (Homo sapiens) (UniProt P05107+P11215+P29965); assay: Inhibition of human Fc-conjugated Mac1/FLAG-tagged biotinylated CD40L protein-protein interaction incubated for 1 hr by ELISA-type assay
MAC1-CD40L (Homo sapiens), sequence (P05107 whole entry, looked up, other chains not shown): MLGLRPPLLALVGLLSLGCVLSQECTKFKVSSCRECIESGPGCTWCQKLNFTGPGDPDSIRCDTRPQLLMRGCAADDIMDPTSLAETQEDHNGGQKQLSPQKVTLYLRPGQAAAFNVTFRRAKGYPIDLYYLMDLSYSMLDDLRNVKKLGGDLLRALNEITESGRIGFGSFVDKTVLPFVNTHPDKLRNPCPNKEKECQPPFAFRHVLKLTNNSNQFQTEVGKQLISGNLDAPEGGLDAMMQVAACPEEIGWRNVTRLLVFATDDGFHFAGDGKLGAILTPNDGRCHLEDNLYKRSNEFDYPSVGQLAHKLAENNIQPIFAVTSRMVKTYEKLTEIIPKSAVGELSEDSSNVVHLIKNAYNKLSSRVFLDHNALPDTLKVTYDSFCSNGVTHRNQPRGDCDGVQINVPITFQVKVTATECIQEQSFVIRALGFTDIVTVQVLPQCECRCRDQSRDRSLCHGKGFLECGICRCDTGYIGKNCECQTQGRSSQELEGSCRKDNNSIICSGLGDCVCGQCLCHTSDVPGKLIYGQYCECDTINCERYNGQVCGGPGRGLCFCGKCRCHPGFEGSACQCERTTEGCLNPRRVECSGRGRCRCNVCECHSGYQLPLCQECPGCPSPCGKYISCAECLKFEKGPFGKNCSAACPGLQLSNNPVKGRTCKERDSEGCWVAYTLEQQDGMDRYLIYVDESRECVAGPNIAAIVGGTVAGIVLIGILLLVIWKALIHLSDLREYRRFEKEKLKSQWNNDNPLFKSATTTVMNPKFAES
MAC1-CD40L (Homo sapiens), sequence (P29965 whole entry, looked up, other chains not shown): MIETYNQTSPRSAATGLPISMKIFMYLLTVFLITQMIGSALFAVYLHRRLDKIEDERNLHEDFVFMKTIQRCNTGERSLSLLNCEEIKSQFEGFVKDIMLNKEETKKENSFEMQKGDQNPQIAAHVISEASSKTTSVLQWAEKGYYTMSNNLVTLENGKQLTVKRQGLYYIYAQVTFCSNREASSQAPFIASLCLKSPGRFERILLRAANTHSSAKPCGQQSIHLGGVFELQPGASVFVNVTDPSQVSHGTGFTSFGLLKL
In short: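 Fc-conjugated Mac-1 coated overnight at 4°C at 0.4 µg/mL; blocked with PBS/Tween/BSA. FLAG-tagged CD40L at 0.2 µg/mL added with graded compound in HEPES binding buffer (pH 7.2) for 1 h. Detection with anti-FLAG HRP/TMB at 450 nm. Data converted to percent inhibition and fitted to a log inhibitor curve.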

[10] = biological target: T1, CD40-CD40L; assay: Inhibition of interaction of CD40 in promoter/enhancer region of aicda-fused Ds-Red reporter transfected human B cells with recombinant human CD40L assessed as reduction in CD40L/IL-4-induced B cell activation by measuring AID expression after 2 days by flow cytometric analysis
In short: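 Primary human B cells transduced by spinoculation (1.5 h, 2,500g, 32°C, polybrene 8 µg/mL) with aicda promoter/enhancer–DsRed lentivirus. Cells at 1.25 × 10^5/mL in IMDM with 10% FBS, stimulated with IL-4 and CD40L (each 0.2 µg/mL) plus graded compound for 2 days at 37°C. DsRed read by flow cytometry. Anti-CD40L mAb 33.3 nM and CpG 1 µg/mL as controls; n=3.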

[11] = species: Homo sapiens; assay: Selectivity ratio of IC50 for human Fc-conjugated TNF-R/FLAG-tagged biotinylated TNFalpha protein-protein interaction to IC50 for human Fc-conjugated CD40/FLAG-tagged biotinylated CD40L costimulatory protein-protein interaction
In short: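 Cell-free plate binding: TNF-R-Fc and CD40-Fc each coated at 0.3 µg/mL. FLAG-tagged TNF-α or CD40L, each at 0.02 µg/mL, added with graded compound for 1 h in HEPES buffer, pH 7.2. Anti-FLAG HRP/TMB detection at 450 nm. IC50s come from log inhibitor fits.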

[12] = tested on: THP-1; assay: Cytotoxicity against human THP1 cells assessed as reduction in cell viability at 100 to 200 uM after 48 hrs by MTT assay; type: cell-based; conditions: thp-1, 48 h; in short: as §1
[13] = biological target: T1, CD40-CD40L; assay: Ratio of IC50 for human Fc-conjugated CD40/FLAG-tagged biotinylated CD40L costimulatory protein-protein interaction in presence of Triton-X 100 to IC50 for human Fc-conjugated CD40/FLAG-tagged biotinylated CD40L costimulatory protein-protein interaction in absence of Triton-X 100; type: protein assay
In short: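 CD40-Fc (0.3 µg/mL) coated, FLAG-CD40L (0.02 µg/mL) binding, 1 h, anti-FLAG HRP/TMB read at 450 nm. Run with and without the non-ionic detergent Triton X-100 at 0.01% to test for colloidal aggregation. IC50 taken from log inhibitor vs. response fits in each condition.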
Target sequence in this assay (P25942 21-277 limits assumed): as the sequence (P25942 21-277 limits assumed) above
Target sequence in this assay (P29965 113-261 partner limits assumed): as the sequence (P29965 113-261 partner limits assumed) above

[14] = tested on: Mus musculus; assay: Toxicity in C57BL6 mouse implanted with BALB/c mouse skin graft at 30 mg/kg, sc administered daily for 2 weeks; type: organism-based; conditions: in vivo, 336 h
In short: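 C57BL/6 recipients carried full-thickness BALB/c ear skin grafts on the dorsal thorax. They received CTLA4-Ig 250 μg on days 0, 2, 4 and 6, plus compound at 30 mg/kg s.c. daily in 20% w/v HPβCD over two weeks, and were watched for signs of toxicity. 5–8 mice per group.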

[15] = tested on: Mus musculus; assay: In vivo inhibition of alloantigen-induced T cell response in sc dosed BALB/c mouse injected with DBA-2 mouse splenocytes assessed as reduction in splenocyte-mediated increase in draining popliteal lymph node cells administered as bid from 1 day before alloantigen challenge to 3 days post alloantigen challenge; type: functional, organism-based
In short: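 Female BALB/c recipients (10–12 weeks) got a footpad injection of 1 × 10^7 splenocytes from male DBA-2 donors. Compound given s.c. at 20–60 mg/kg b.i.d. from day -1 to 3 in 20% HPβCD; MR-1 anti-CD40L (20 mg/kg, days -1 and 0) as positive control. Draining popliteal nodes taken 3 days after challenge and cells counted; n = 3–4 per group, mean ± SD.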

[16] = Elimination half life in C57BL6 mouse at 60 mg/kg, sc administered as single dose measured up to 24 hrs by HPLC analysis; type: ADME, organism-based; conditions: in vivo, read-out: beta t1/2 (converted)
In short: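 Single s.c. dose of 1.6 mg/mouse (~60 mg/kg) in 250 µL 20% w/v HPβCD to male C57BL/6 mice, 10 weeks old (n = 4). Tail blood (50 µL) drawn at 0, 0.5, 1, 2, 4, 6 and 24 h. Plasma quantified by C18 HPLC (60:40 water:acetonitrile with 2.0 mM ammonium acetate, 254 nm), calibration linear over 1 to 500 µg/mL.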

| Compound | IC50 [3] | IC50 [4] | inhibition [4] | IC50 [7] | inhibition [7] | inhibition [9] | Ratio IC50 [11] | other results |
| --- | --- | --- | --- | --- | --- | --- | --- | --- |
| O=C(Nc1ccc(-c2ccc(C(=O)Nc3cccc4cccc(S(=O)(=O)O)c34)cc2)cc1)c1ccc([N+](=O)[O-])cc1 | > 1000 µM | 10.3 µM | Dose-dependent effect | 0.31 µM | Dose-dependent effect | Active | – | Activity [1]: Non-Toxic; Activity [2]: Non-Toxic; solubility [5]: 7 µM (≈ 3.97 µg/mL); inhibition [6]: Dose-dependent effect; inhibition [8]: Dose-dependent effect; IC50 [10]: 13.2 µM; inhibition [10]: Dose-dependent effect |
| O=C(Nc1ccc(-c2ccc(C(=O)Nc3cccc4cccc(S(=O)(=O)O)c34)cc2)cc1)c1ccc2[nH]nnc2c1 | > 1000 µM | – | – | 0.99 µM | Dose-dependent effect | – | > 100 | – |
| H-VLQWAEKGYYTMSNN-OH | – | – | – | 154 µM | – | – | – | – |
| O=C(Nc1ccc(-c2ccc(C(=O)Nc3ccc(S(=O)(=O)O)c4ccccc34)cc2)cc1)c1ccc([N+](=O)[O-])cc1 | 479 µM | – | – | 2.33 µM | Dose-dependent effect | – | > 100 | – |
| Nc1ccc(C(=O)Nc2ccc(-c3ccc(C(=O)Nc4cccc5cccc(S(=O)(=O)O)c45)cc3)cc2)cc1 | 887 µM | – | – | 301 µM | – | Active | > 100 | Activity [12]: Toxic |
| O=C(Nc1ccc(-c2ccc(C(=O)Nc3ccc(C(=O)O)c4ccccc34)cc2)cc1)c1ccc([N+](=O)[O-])cc1 | > 1000 µM | 9.4 µM | Dose-dependent effect | 0.36 µM | Dose-dependent effect | Active | – | Activity [12]: Toxic; solubility [5]: 17 µM (≈ 9.04 µg/mL); inhibition [6]: Dose-dependent effect; inhibition [8]: Dose-dependent effect; IC50 [10]: 15.9 µM; inhibition [10]: Dose-dependent effect |
| CSCC[C@H](NC(=O)[C@@H](NC(=O)[C@H](Cc1ccc(O)cc1)NC(=O)[C@H](Cc1ccc(O)cc1)NC(=O)CNC(=O)[C@H](CCCCN)NC(=O)[C@H](CCCCN)NC(=O)[C@H](C)NC(=O)[C@H](Cc1c[nH]c2ccccc12)NC(=O)[C@H](CCC(N)=O)NC(=O)[C@H](CC(C)C)NC(=O)[C@@H](N)C(C)C)[C@@H](C)O)C(=O)N[C@@H](CCCCN)C(=O)N[C@@H](CO)C(=O)N[C@@H](CC(N)=O)C(=O)O | – | – | – | – | inactive | – | – | – |
| O=C1OC2(c3ccccc31)c1cc(I)c(O)c(I)c1Oc1c2cc(I)c(O)c1I | – | – | – | – | – | – | – | Ratio IC50 [13]: 1.04 |
| O=C(Nc1ccc(C(=O)Nc2cccc3cccc(S(=O)(=O)O)c23)cc1)c1ccc([N+](=O)[O-])cc1 | > 1000 µM | – | – | – | – | Active | > 100 | – |
| O=C(Nc1ccc2c(O)c(/N=N/c3ccc(/N=N\c4ccc(S(=O)(=O)O)cc4)cc3S(=O)(=O)O)c(S(=O)(=O)O)cc2c1)Nc1ccc2c(O)c(/N=N/c3ccc(/N=N\c4ccc(S(=O)(=O)O)cc4)cc3S(=O)(=O)O)c(S(=O)(=O)O)cc2c1 | – | 42.7 µM | Dose-dependent effect | 2.26 µM | – | Active | – | – |
| COC(=O)c1ccc(C(=O)Nc2ccc(-c3ccc(C(=O)Nc4cccc5cccc(S(=O)(=O)O)c45)cc3)cc2)cc1 | 992 µM | 17.1 µM | Dose-dependent effect | 0.17 µM | Dose-dependent effect | Active | – | Activity [1]: Non-Toxic; Activity [2]: Non-Toxic; Activity [14]: Non-Toxic; solubility [5]: 240 µM (≈ 139 µg/mL); inhibition [15]: Active; inhibition [6]: Dose-dependent effect; inhibition [8]: Dose-dependent effect; IC50 [10]: 4.5 µM; inhibition [10]: Dose-dependent effect; half-life [16]: 2 h |
